Results: ChEMBL document CHEMBL2202977, “Optimization and structure-activity relationships of a series of potent inhibitors of methicillin-resistant Staphylococcus aureus (MRSA) pyruvate kinase as novel antimicrobial agents” (Bioorg Med Chem, 2012)
≈ marks a conversion by molar mass, not a printed value.

Assays:
Pyruvate kinase = target: T1, Pyruvate kinase (Staphylococcus aureus (strain MRSA252), UniProt Q6GG09); test: Inhibition of methicillin-resistant Staphylococcus aureus 252 pyruvate kinase by LDH assay; parameters: species or system Staphylococcus aureus subsp. aureus MRSA252
T1 sequence (Q6GG09 whole entry): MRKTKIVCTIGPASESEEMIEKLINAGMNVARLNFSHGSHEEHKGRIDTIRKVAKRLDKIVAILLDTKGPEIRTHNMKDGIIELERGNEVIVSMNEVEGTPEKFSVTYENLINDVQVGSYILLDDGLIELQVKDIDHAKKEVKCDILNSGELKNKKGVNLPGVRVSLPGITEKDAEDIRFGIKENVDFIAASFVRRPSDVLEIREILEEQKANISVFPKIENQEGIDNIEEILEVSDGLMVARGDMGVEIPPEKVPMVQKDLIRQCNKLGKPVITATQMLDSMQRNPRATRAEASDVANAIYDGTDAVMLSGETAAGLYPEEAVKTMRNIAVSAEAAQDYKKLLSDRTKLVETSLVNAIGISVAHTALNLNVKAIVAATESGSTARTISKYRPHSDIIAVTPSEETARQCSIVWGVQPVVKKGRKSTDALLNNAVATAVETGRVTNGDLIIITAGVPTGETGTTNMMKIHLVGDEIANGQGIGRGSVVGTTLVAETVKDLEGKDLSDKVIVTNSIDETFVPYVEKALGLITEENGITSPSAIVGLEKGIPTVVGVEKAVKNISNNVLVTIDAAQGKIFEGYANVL
How it was run: (§1)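 MRSA pyruvate kinase activity was measured by a previously described procedure. IC50 was calculated from triplicate 15-point titrations, or averaged over n such determinations. Where no IC50 was obtained, the value is % inhibition at the highest concentration tested.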

Staphylococcus aureus = test: Antimicrobial activity against Staphylococcus aureus RN4220 after 24 hrs broth microdilution method; assay type: functional
How it was run: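 MIC taken as the minimum concentration giving >98% growth inhibition of the named S. aureus strain (RN4220, ATCC 25923 or ATCC 29213). Values are single determinations or averages of n determinations. Vancomycin was run as control.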

[1] = target: Pyruvate kinase PKLR (Homo sapiens) (UniProt P30613); test: Inhibition of human pyruvate kinase L at 10 uM by LDH assay
How it was run: (§2)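 Selected compounds were tested against mammalian PK isoforms M1, M2, R and L at the highest concentration, 10 µM. Results are given as percent inhibition.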

[2] = target: Pyruvate kinase PKM (Homo sapiens) (UniProt P14618); test: Inhibition of human pyruvate kinase M2 at 10 uM by LDH assay; how it was run: as §2
[3] = target: Pyruvate kinase PKLR (Homo sapiens) (UniProt P30613); test: Inhibition of human pyruvate kinase R at 10 uM by LDH assay; how it was run: as §2
[4] = target: T2, Pyruvate kinase (Staphylococcus aureus (strain MRSA252)) (UniProt Q6GG09); test: Inhibition of methicillin-resistant Staphylococcus aureus 252 pyruvate kinase at 10 uM by LDH assay; conditions: Staphylococcus aureus subsp. aureus MRSA252; how it was run: as §1
T2 sequence (whole entry): T1 sequence (Q6GG09 whole entry)

[5] = target: Pyruvate kinase PKM (Homo sapiens) (UniProt P14618); test: Inhibition of human pyruvate kinase M1 at 10 uM by LDH assay; how it was run: as §2

Chain of Pyruvate kinase PKM (Homo sapiens) (P14618 2-531 limits assumed): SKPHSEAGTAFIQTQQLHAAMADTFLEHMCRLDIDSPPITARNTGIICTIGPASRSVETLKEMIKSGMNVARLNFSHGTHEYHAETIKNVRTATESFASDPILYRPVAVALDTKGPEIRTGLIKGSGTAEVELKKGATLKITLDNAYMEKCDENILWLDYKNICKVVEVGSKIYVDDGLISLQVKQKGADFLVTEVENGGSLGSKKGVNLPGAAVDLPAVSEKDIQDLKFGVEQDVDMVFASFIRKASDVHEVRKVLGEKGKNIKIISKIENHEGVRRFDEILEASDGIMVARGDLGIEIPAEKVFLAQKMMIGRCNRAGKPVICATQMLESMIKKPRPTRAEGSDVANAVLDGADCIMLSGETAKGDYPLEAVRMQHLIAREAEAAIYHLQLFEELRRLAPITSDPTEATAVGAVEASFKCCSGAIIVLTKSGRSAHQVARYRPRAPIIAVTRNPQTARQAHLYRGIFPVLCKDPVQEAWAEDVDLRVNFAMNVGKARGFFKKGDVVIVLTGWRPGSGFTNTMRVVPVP
Chain of Pyruvate kinase PKLR (Homo sapiens) (P30613 whole entry, looked up, canonical isoform): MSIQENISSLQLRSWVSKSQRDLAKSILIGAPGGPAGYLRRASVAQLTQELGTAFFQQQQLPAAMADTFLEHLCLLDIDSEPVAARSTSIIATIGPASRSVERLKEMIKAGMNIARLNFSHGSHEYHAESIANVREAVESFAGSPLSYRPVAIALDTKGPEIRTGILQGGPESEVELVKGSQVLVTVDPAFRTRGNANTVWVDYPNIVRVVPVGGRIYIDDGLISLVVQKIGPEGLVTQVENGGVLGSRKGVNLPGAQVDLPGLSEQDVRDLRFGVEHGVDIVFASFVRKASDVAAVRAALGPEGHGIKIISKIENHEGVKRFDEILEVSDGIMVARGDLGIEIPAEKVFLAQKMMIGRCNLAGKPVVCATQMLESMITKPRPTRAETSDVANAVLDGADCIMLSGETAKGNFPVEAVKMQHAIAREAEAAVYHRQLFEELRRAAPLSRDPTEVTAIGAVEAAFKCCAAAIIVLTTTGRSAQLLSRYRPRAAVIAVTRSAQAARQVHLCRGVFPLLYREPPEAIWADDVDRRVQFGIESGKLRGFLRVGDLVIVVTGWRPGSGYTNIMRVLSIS

## CC(=NNC(=O)c1cc(Br)ccc1O)c1cc2ccc(Br)cc2n1C (mixture of isomers)
Pyruvate kinase
  IC50: 17 nM
Staphylococcus aureus
  MIC>98: 1 µg/mL

## CCC(=NNC(=O)c1cc(Br)ccc1O)c1cc2ccccc2n1C (mixture of isomers)
[1]
  inhibition: 2.7%
Pyruvate kinase
  IC50: 461 nM
Staphylococcus aureus
  MIC>98: 5 µg/mL
[2]
  inhibition: -1.5%
[3]
  inhibition: -1.9%
[4]
  inhibition: 99.1%
[5]
  inhibition: -4.3%

## C/C(=N\OC(=O)c1cc(Br)ccc1O)c1cc2ccccc2n1C
Staphylococcus aureus
  MIC>98: >155 µg/mL
[4]
  inhibition: 34%

## CC(=NNC(=O)c1cc(Br)ccc1O)c1cc2cc(F)c(F)cc2n1C (mixture of isomers)
[1]
  inhibition: -2.4%
Pyruvate kinase
  IC50: 61 nM
Staphylococcus aureus
  MIC>98: 1.6 µg/mL
[2]
  inhibition: -8.1%
[3]
  inhibition: 9%
[4]
  inhibition: 95.4%

## CC(=NNC(=O)c1cc(I)ccc1O)c1cc2ccccc2n1C (mixture of isomers)
[1]
  inhibition: 4.4%
Pyruvate kinase
  IC50: 483 nM
Staphylococcus aureus
  MIC>98: 5.4 µg/mL
[2]
  inhibition: -2%
[3]
  inhibition: 4.7%
[4]
  inhibition: 94.2%
[5]
  inhibition: -5.3%

## Cn1c(C=NNC(=O)c2cc(Br)ccc2O)cc2ccccc21 (mixture of isomers)
Pyruvate kinase
  IC50: 3090 nM
Staphylococcus aureus
  MIC>98: >186 µg/mL

## CC(=NNC(=O)c1cc(Br)ccc1O)c1cc2cc(Cl)ccc2n1C (mixture of isomers)
[1]
  inhibition: 5.7%
Pyruvate kinase
  IC50: 228 nM
Staphylococcus aureus
  MIC>98: 1.3 µg/mL
[2]
  inhibition: 3.7%
[3]
  inhibition: 6.9%
[4]
  inhibition: 92.3%
[5]
  inhibition: 14.8%

## COc1ccc2c(c1)cc(C(C)=NNC(=O)c1cc(Br)ccc1O)n2C (mixture of isomers)
[1]
  inhibition: 2.8%
Pyruvate kinase
  IC50: 794 nM
Staphylococcus aureus
  MIC>98: 10.4 µg/mL
[3]
  inhibition: 5.5%
[4]
  inhibition: 71.3%
[5]
  inhibition: -2.8%

## C/C(=N\NC(=O)c1cc(Br)ccc1O)c1cc2cc(F)c(F)cc2[nH]1
Pyruvate kinase
  IC50: 20 nM
Staphylococcus aureus
  MIC>98: >82 µg/mL

## CC(=NNC(=O)c1cc(Br)ccc1O)c1nc2ccccc2n1C (mixture of isomers)
[1]
  inhibition: -1.3%
Pyruvate kinase
  IC50: 227 nM
Staphylococcus aureus
  MIC>98: >194 µg/mL
[2]
  inhibition: 0.5%
[3]
  inhibition: 7.1%
[5]
  inhibition: -3%

## C/C(=N\NC(=O)c1cc(Br)ccc1O)c1nc2ccccc2[nH]1
[1]
  inhibition: 2.1%
Pyruvate kinase
  IC50: 91 nM
Staphylococcus aureus
  MIC>98: >187 µg/mL
[2]
  inhibition: 6.7%
[3]
  inhibition: -1.4%
[4]
  inhibition: 96.4%
[5]
  inhibition: 7.6%

## C/C(=N\NC(=O)c1cc(Br)ccc1O)c1cc2ccccc2[nH]1
[1]
  inhibition: -6.9%
Pyruvate kinase
  IC50: 85 nM
Staphylococcus aureus
  MIC>98: >186 µg/mL
[2]
  inhibition: 4.3%
[3]
  inhibition: -8.7%
[4]
  inhibition: 98.1%
[5]
  inhibition: 4.6%

## C/C(=N\NC(=O)c1cc(Br)ccc1O)c1cc2cc(Br)ccc2[nH]1
[1]
  inhibition: 6.8%
Pyruvate kinase
  IC50: 49 nM
Staphylococcus aureus
  MIC>98: >226 µg/mL
[2]
  inhibition: 8.3%
[3]
  inhibition: 10.7%
[4]
  inhibition: 72.2%
[5]
  inhibition: 21.6%

## COc1ccc(Br)cc1S(=O)(=O)N/N=C(\C)c1cc2c(F)c(F)ccc2[nH]1
[4]
  inhibition: 11%

## C/C(=N\NC(=O)c1cc(Br)cc(Br)c1O)c1cc2ccccc2[nH]1
Pyruvate kinase
  IC50: 74 nM
Staphylococcus aureus
  MIC>98: 64 µg/mL (≈ 142 µM)

## C/C(=N\NC(=O)c1cc(Br)ccc1O)c1cc2c(F)c(F)ccc2[nH]1
Pyruvate kinase
  IC50: 24 nM
Staphylococcus aureus
  MIC>98: 41 µg/mL (≈ 100 µM)

## C/C(=N\NC(=O)c1cc(I)ccc1O)c1cc2ccccc2[nH]1
[1]
  inhibition: -1.6%
Pyruvate kinase
  IC50: 151 nM
Staphylococcus aureus
  MIC>98: >84 µg/mL
[2]
  inhibition: -1.3%
[3]
  inhibition: 0.9%
[4]
  inhibition: 97%
[5]
  inhibition: 0%

## COc1cc(O)c(C(=O)NN=C(C)c2cc3ccccc3n2C)cc1Br (mixture of isomers)
Pyruvate kinase
  IC50: 841 nM
Staphylococcus aureus
  MIC>98: >167 µg/mL

## CC(=NNC(=O)c1cc(Br)ccc1O)c1cc2c(F)c(F)ccc2n1C (mixture of isomers)
Pyruvate kinase
  IC50: 145 nM
Staphylococcus aureus
  MIC>98: 2 µg/mL

## C/C(=N\NC(=O)c1cc(Br)ccc1O)c1cc2cc(Cl)ccc2[nH]1
[1]
  inhibition: 0.1%
Pyruvate kinase
  IC50: 52 nM
Staphylococcus aureus
  MIC>98: >81 µg/mL
[2]
  inhibition: 4.6%
[3]
  inhibition: 2.4%
[4]
  inhibition: 80.1%
[5]
  inhibition: 4.4%

## C#CCOc1ccccc1C(=O)N/N=C(\C)c1cc2cc(Br)ccc2[nH]1
[1]
  inhibition: 23.1%
Pyruvate kinase
  IC50: 64 nM
Staphylococcus aureus
  MIC>98: >205 µg/mL
[2]
  inhibition: 2.5%
[3]
  inhibition: 24%
[4]
  inhibition: 93.2%
[5]
  inhibition: 20.2%

## C/C(=N\NC(=O)c1cc(Br)ccc1O)c1cc2ccccc2s1
[1]
  inhibition: 7.3%
Pyruvate kinase
  IC50: 286 nM
Staphylococcus aureus
  MIC>98: >195 µg/mL
[2]
  inhibition: -1.1%
[3]
  inhibition: 12.5%
[4]
  inhibition: 96.4%
[5]
  inhibition: 10.2%

## O=C(N/N=C/c1cc2ccccc2[nH]1)c1cc(Br)ccc1O
[1]
  inhibition: 0.2%
Pyruvate kinase
  IC50: 863 nM
Staphylococcus aureus
  MIC>98: >179 µg/mL
[2]
  inhibition: -1.4%
[3]
  inhibition: -0.5%
[4]
  inhibition: 89.9%
[5]
  inhibition: -7.2%

## COc1ccc(Br)cc1C(=O)O/N=C(\C)c1cc2ccccc2n1C
Staphylococcus aureus
  MIC>98: >161 µg/mL
[4]
  inhibition: 33%

## COc1cc(O)c(C(=O)N/N=C(\C)c2cc3ccccc3[nH]2)cc1Br
Pyruvate kinase
  IC50: 324 nM
Staphylococcus aureus
  MIC>98: >161 µg/mL

## COc1ccc2[nH]c(/C(C)=N/NC(=O)c3cc(Br)ccc3O)cc2c1
[1]
  inhibition: 3.9%
Pyruvate kinase
  IC50: 178 nM
Staphylococcus aureus
  MIC>98: >80 µg/mL
[2]
  inhibition: 2.2%
[3]
  inhibition: 5.2%
[4]
  inhibition: 89.3%
[5]
  inhibition: 7.2%

## C/C(=N\NC(=O)c1ccc(Br)cc1O)c1cc2ccccc2[nH]1
Pyruvate kinase
  IC50: 1310 nM

## C/C(=N\NC(=O)c1ccccn1)c1cc2ccccc2[nH]1
Staphylococcus aureus
  MIC>98: >139 µg/mL
[4]
  inhibition: 15%

## CC(=NNC(=O)c1cc(Br)ccc1O)c1cc2cc(Br)ccc2n1C (mixture of isomers)
[1]
  inhibition: 9.2%
Pyruvate kinase
  IC50: 146 nM
Staphylococcus aureus
  MIC>98: 1.4 µg/mL
[2]
  inhibition: 11.9%
[3]
  inhibition: 14.2%
[5]
  inhibition: 19.5%

## CC(=NNC(=O)c1cc(Br)ccc1O)c1cc2cc(F)ccc2n1C (mixture of isomers)
[1]
  inhibition: -2.3%
Pyruvate kinase
  IC50: 165 nM
Staphylococcus aureus
  MIC>98: 3.3 µg/mL
[3]
  inhibition: -2.9%
[4]
  inhibition: 96.1%
[5]
  inhibition: -4.5%

## CC(=NNC(=O)c1cc(Br)ccc1O)c1nc2ccccc2s1
Pyruvate kinase
  IC50: 224 nM
Staphylococcus aureus
  MIC>98: >78 µg/mL

## C/C(=N\NC(=O)c1cc(Br)ccc1O)c1cc2cc(I)ccc2[nH]1
Pyruvate kinase
  IC50: 43 nM
Staphylococcus aureus
  MIC>98: >64 µg/mL

## C/C(=N\NC(=O)c1ccccc1)c1cc2ccccc2[nH]1
Staphylococcus aureus
  MIC>98: >139 µg/mL
[4]
  inhibition: 28%

## COc1ccc(Br)cc1S(=O)(=O)N/N=C(\C)c1cc2ccccc2[nH]1
[4]
  inhibition: 12%

## C/C(=N\NC(=O)c1cc(-c2ccccc2)ccc1O)c1cc2ccccc2[nH]1
[4]
  inhibition: 20%

## C/C(=N\NC(=O)c1ccccc1O)c1cc2ccccc2[nH]1
Pyruvate kinase
  IC50: 8620 nM
Staphylococcus aureus
  MIC>98: 59 µg/mL (≈ 201 µM)

## C/C(=N\NC(=O)c1cc(C(C)C)cc(C(C)C)c1O)c1cc2ccccc2[nH]1
[4]
  inhibition: 40%

## C/C(=N\NC(=O)c1cccc(Br)c1)c1cc2ccccc2[nH]1
Pyruvate kinase
  IC50: 8150 nM
Staphylococcus aureus
  MIC>98: >178 µg/mL

## C/C(=N\NC(=O)c1cc(Br)ccc1O)c1cc2cc(C(F)(F)F)ccc2[nH]1
[4]
  inhibition: 46%
